In general, IC50 refers to the concentration that gives 50% inhibition.

Data set [1] deals with RAW264.7. Put plainly: Antiinflammatory activity in LPS-induced mouse RAW264.7 cells assessed as inhibition of NO production at 20 uM preincubated for 2 hrs followed by LPS stimulation for 24 hrs by Griess reagent based assay. Format: functional, cell-based. To be noted: time 26.0 hrs. The method, boiled down:
(§1)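 Cells at 100 000 per well, grown 36 h in DMEM with 10% heat-inactivated FBS at 37 °C, 5% CO2. Pretreated 2 h with compound (20 μM in the screen), then LPS 1 μg mL−1 for 24 h. Supernatant mixed with Griess reagent, absorbance read at 540 nm, nitrite read from a sodium nitrite standard curve. Expressed as % of LPS control; ≥3 independent experiments, each in triplicate.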

For data set [2], the system named is RAW264.7. Put plainly: Inhibition of JNK signaling activation in LPS-induced mouse RAW264.7 cells assessed as downregulation of JNK phosphorylation preincubated for 2 hrs followed by LPS addition for 2 hrs by Western blot analysis. Format: cell-based. To be noted: dose 10-40 µM, time 4.0 hrs. The method, boiled down: (§2)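 RAW264.7 macrophages pretreated 2 h with vehicle (DMSO) or compound at 10, 20 or 40 μM, then LPS 1 μg mL−1 for 2 h. p-p65 and p-JNK detected by Western blot, normalized to β-actin and to total p65 or JNK. Optical density expressed as % of control; mean ± SEM of at least three independent experiments.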

The subject of data set [3] is RAW264.7. The experiment in a line: Inhibition of NF-kB signaling activation in LPS-induced mouse RAW264.7 cells assessed as downregulation of p65 phosphorylation preincubated for 2 hrs followed by LPS addition for 2 hrs by Western blot analysis. To be noted: dose 10-40 µM, time 4.0 hrs. Format: cell-based. The method, boiled down: as §2
For orientation: Immunoblotting shows a protein as a band on a membrane.

Data set [4] has as its system RAW264.7. The experiment in a line: Antiinflammatory activity in LPS-induced mouse RAW264.7 cells assessed as inhibition of TNF-alpha release preincubated for 2 hrs followed by LPS stimulation for 24 hrs by ELISA method. Format: functional, cell-based. To be noted: for Activity: dose 2.5-40 µM, time 26.0 hrs. The method, boiled down: (§3)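 RAW264.7 macrophages pretreated 2 h with compound at 2.5, 5, 10, 20 and 40 μM, then LPS 1 μg mL−1 for 24 h. Cytokine in supernatant measured with commercial ELISA kits per the manufacturers' protocols. IC50 derived from the dose series. Mean ± SD.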
On the technique in general: In an ELISA, binding on a coated surface is turned into a signal by an enzyme label.

The test system of data set [5] is RAW264.7. The experiment in a line: Antiinflammatory activity in LPS-induced mouse RAW264.7 cells assessed as inhibition of IL-6 release preincubated for 2 hrs followed by LPS stimulation for 24 hrs by ELISA method. Format: functional, cell-based. To be noted: for Activity: dose 2.5-40 µM, time 26.0 hrs. In short, it runs like this:
as §3

In data set [6] the test system is RAW264.7. Put plainly: Antiinflammatory activity in LPS-induced mouse RAW264.7 cells assessed as inhibition of PGE2 production preincubated for 2 hrs followed by LPS stimulation for 24 hrs by ELISA method. Format: functional, cell-based.
The subject of data set [7] is RAW264.7. Put plainly: Antiinflammatory activity in LPS-induced mouse RAW264.7 cells assessed as downregulation of IL-6 mRNA expression level preincubated for 2 hrs followed by LPS stimulation for 6 hrs by RT-qPCR analysis. Format: functional, cell-based. To be noted: dose 5-20 µM, time 8.0 hrs. The method, boiled down: (§4)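 RAW264.7 cells pretreated 2 h with compound at 5, 10 or 20 μM or vehicle, then LPS 1 μg mL−1 for 6 h. Total RNA extracted and target mRNAs quantified by RT-qPCR, normalized to β-actin mRNA. Mean ± SD of three independent experiments.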
In general terms: Real-time PCR tracks product formation cycle by cycle.

The test system of data set [8] is RAW264.7. The experiment in a line: Antiinflammatory activity in LPS-induced mouse RAW264.7 cells assessed as downregulation of IL-1beta mRNA expression level preincubated for 2 hrs followed by LPS stimulation for 6 hrs by RT-qPCR analysis. To be noted: dose 5-20 µM, time 8.0 hrs. Format: functional, cell-based. The method, boiled down: as §4
Data set [9] relates to RAW264.7. The experiment in a line: Antiinflammatory activity in LPS-induced mouse RAW264.7 cells assessed as downregulation of TNF-alpha mRNA expression level preincubated for 2 hrs followed by LPS stimulation for 6 hrs by RT-qPCR analysis. Format: functional, cell-based. To be noted: dose 5-20 µM, time 8.0 hrs. The method, boiled down:
as §4

In data set [10] the test system is RAW264.7. Put plainly: Antiinflammatory activity in LPS-induced mouse RAW264.7 cells assessed as decrease in iNOS protein level at 10 to 40 uM preincubated for 2 hrs followed by LPS stimulation for 24 hrs by Western blot analysis. To be noted: dose 10-40 µM, time 26.0 hrs. Format: functional, cell-based. The method, boiled down: (§5)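 RAW264.7 cells given compound at 10, 20 or 40 μM, then LPS (1 μg mL−1). Lysis in 1% Triton X-100 buffer with phosphatase and protease inhibitors, 30 min on ice. Protein quantified by BCA, run on 10% SDS-PAGE, transferred to PVDF. Primary antibody overnight at 4 °C, HRP secondary 2 h at room temperature, ECL detection. β-Actin as loading control. Mean ± SD, n = 3.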

For data set [11], the system named is RAW264.7. The experiment in a line: Antiinflammatory activity in LPS-induced mouse RAW264.7 cells assessed as decrease in COX-2 protein level at 10 to 40 uM preincubated for 2 hrs followed by LPS stimulation for 24 hrs by Western blot analysis. Format: functional, cell-based. To be noted: dose 10-40 µM, time 26.0 hrs. In short, it runs like this:
as §5

Data set [12] concerns RAW264.7. The experiment in a line: Antiinflammatory activity in LPS-induced mouse RAW264.7 cells assessed as downregulation of iNOS mRNA expression level preincubated for 2 hrs followed by LPS stimulation for 6 hrs by RT-qPCR analysis. Format: functional, cell-based. To be noted: dose 5-20 µM, time 8.0 hrs. The method, boiled down:
as §4

The test system of data set [13] is RAW264.7. The experiment in a line: Cytotoxicity against mouse RAW264.7 cells assessed as cell survival at 20 uM incubated for 4 hrs by CCK-8 method. Format: toxicity, cell-based. To be noted: raw264.7, 4 h. The method, boiled down:
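RAW 264.7 cells seeded at 20 000 per well, grown 24 h at 37 °C, exposed to compound for 4 h. CCK-8 (WST-8) reagent then added for 50 min at 37 °C, absorbance read at 450 nm. Survival = (test − blank)/(untreated medium control − blank) × 100%, blank being medium without cells.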

In data set [14] the test system is RAW264.7. The experiment in a line: Antiinflammatory activity in LPS-induced mouse RAW264.7 cells assessed as inhibition of IL-1beta release preincubated for 2 hrs followed by LPS stimulation for 24 hrs by ELISA method. Format: functional, cell-based. To be noted: for Activity: dose 2.5-40 µM, time 26.0 hrs. In short, it runs like this: as §3
For data set [15], the system named is RAW264.7. The experiment in a line: Antiinflammatory activity in LPS-induced mouse RAW264.7 cells assessed as inhibition of iNOS activity preincubated for 2 hrs followed by LPS stimulation for 24 hrs by ELISA method. Format: functional, cell-based.
Data set [16] relates to RAW264.7. The experiment in a line: Antiinflammatory activity in LPS-induced mouse RAW264.7 cells assessed as downregulation of COX-2 mRNA expression level preincubated for 2 hrs followed by LPS stimulation for 6 hrs by RT-qPCR analysis. Format: functional, cell-based. To be noted: dose 5-20 µM, time 8.0 hrs. The method, boiled down: as §4
For data set [17], the system named is RAW264.7. Put plainly: Inhibition of ROS production in LPS-induced mouse RAW264.7 cells preincubated for 2 hrs followed by LPS stimulation for 24 hrs by Real-time single cell multi-mode analyzer. To be noted: dose 10-40 µM, time 26.0 hrs. Format: functional, cell-based. The method, boiled down:
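Cells on confocal dishes at 100 000 per well for 36 h, pretreated 2 h with compound at 10, 20 or 40 μM, then LPS 1 μg mL−1 for 24 h. Loaded with 50 μM H2DCFDA in PBS for 30 min in the dark. ROS read per cell on a real-time single-cell multi-mode analyzer. Mean ± SD.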

The subject of data set [18] is RAW264.7. Put plainly: Antiinflammatory activity in LPS-induced mouse RAW264.7 cells assessed as inhibition of NO production preincubated for 2 hrs followed by LPS stimulation for 24 hrs by Griess reagent based assay. Format: functional, cell-based. The method, boiled down: as §1
Data set [19] concerns RAW264.7. Put plainly: Antiinflammatory activity in LPS-induced mouse RAW264.7 cells assessed as reduction in NO production at 20 uM preincubated for 2 hrs followed by LPS stimulation for 24 hrs by Griess reagent based assay. Format: functional, cell-based. To be noted: time 26.0 hrs. The method, boiled down:
as §1

The structures appear in SMILES notation. Calls of active or inactive are those of the source. The rule behind the calls is not given here.

As for `COc1cc(CCC(=O)c2ccc(F)c(C)c2)cc(OC)c1OC`, the result in data set [1] was inactive.

With `COc1ccc(C(=O)/C=C/c2cc(OC)c(OC)c(OC)c2)cc1OC`, the inhibition entry in [2] and in data set [3] was “Dose-Dependent Effect” each time. In addition, the half-inhibitory concentration (IC50) in data set [4] is 7.9 µM; in data set [5], 2.1 µM; in data set [6], 4 µM; in data set [14] it was 12.3 µM; in data set [15], 4.6 µM. Besides, the Activity entry in data set [4], in data set [5], in [7], in data set [8], in [9] and in [12] was “Dose-Dependent Effect” each time. Moreover, the Activity result in data set [13] was “Non-Toxic”; in data set [14] it was “Dose-Dependent Effect”; in data set [16] it was “Dose-Dependent Effect”. Also, the result in data set [10] and in data set [11] was Active.

For the molecule `COc1ccc(CCC(=O)c2ccc(O)cc2)c(OC)c1`, the inhibition result in data set [1] is “inactive”.

Regarding `COc1ccc(/C=C/C(=O)c2cc(OC)c(OC)c(OC)c2)cc1OC`, the inhibition result in [2], in [3] and in data set [17] was “Dose-Dependent Effect” in each case. Besides, the half-maximal inhibitory concentration (IC50) was found to be 7.1 µM in data set [4]; 8.4 µM in data set [5]; 9.5 µM in data set [6]; 7.6 µM in data set [18]; 10 µM in data set [14]; 11.9 µM in data set [15]. Besides, the Activity result was “Dose-Dependent Effect” in data set [4]; “Dose-Dependent Effect” in [5]; “Dose-Dependent Effect” in data set [7]; “Dose-Dependent Effect” in data set [8]; “Dose-Dependent Effect” in data set [9]; “Dose-Dependent Effect” in data set [18] (dose 2.5-40 µM, time 26.0 hrs). Further, the Activity entry was “Dose-Dependent Effect” in [12], “Non-Toxic” in data set [13], “Dose-Dependent Effect” in data set [14] and “Dose-Dependent Effect” in data set [16]. Moreover, the outcome in data set [10], in [11] and in data set [19] was Active.

As for `COc1ccc(C(=O)CCc2ccc(OC)c(OC)c2)cc1`, the result in data set [1] was inactive.

The values are drawn from ChEMBL document CHEMBL5532751, “Identification of chalcone analogues as anti-inflammatory agents through the regulation of NF-κB and JNK activation” (RSC Med Chem, 2024).
